Screening results: PubChem, Broad Institute
An excerpt weighted towards active compounds, which were near 2.2% of everything screened.
FGF22 binding: shifts melting point of recombinant human FGF22. Q9HCT0. recombinant FGF22 thermal shift, SYPRO orange fluorescence; percent of sucrose octasulfate shift, DMSO zero. activity (Tm shift, normalised), % at 9.99 µM. 340,000 tested, 1.5% active. AID 651658;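 active means mean Tm shift, scaled 0 neutral to 100 positive control, at about 1.3% or above, every replicate too, limit read from the data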
Target sequence (Q9HCT0 whole entry, looked up): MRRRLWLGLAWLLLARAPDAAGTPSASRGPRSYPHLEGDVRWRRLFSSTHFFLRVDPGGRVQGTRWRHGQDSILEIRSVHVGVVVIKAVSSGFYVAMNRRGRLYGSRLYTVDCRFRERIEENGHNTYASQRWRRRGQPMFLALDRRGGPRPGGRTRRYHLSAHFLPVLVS
F508del corr: correctors of CFTR F508del function in bronchial epithelial cells | CFBE cells, YFP halide quenching; stimulated with forskolin plus potentiator P3; % fluorescence drop versus neutral controls | activity (quench increase), % at 7.58 µM | 350,000 tested, 0.36% active | AID 720511;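 active means mean added fluorescence quench of at least 8% versus neutral control, with both replicates also reaching 8%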;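 further: cells transiently co-express mutant CFTR-F508del with the halide-sensitive YFP; corrector assay measuring rescue of mutant channel to the surface after 24 h compound exposure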
S100A4 MyoIIA: S100A4-myosin IIA interaction inhibition. inhibition, % at 10.7 µM. 360,000 tested, 0.14% active. AID 652163. S100A4/TAMRA-MyoIIA peptide fluorescence polarization;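 active means mean inhibition of at least 70% across replicates, with every replicate also reaching that level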
Target sequence (P26447 whole entry, looked up): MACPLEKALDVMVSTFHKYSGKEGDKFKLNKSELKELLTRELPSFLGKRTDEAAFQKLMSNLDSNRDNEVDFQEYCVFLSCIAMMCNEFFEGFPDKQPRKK
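Compound dosing: one dose per compound; test system: human S100A4 monomer with TAMRA-labelled myosin IIA peptide; probe or stimulus: TAMRA-labelled myosin IIA heavy-chain peptide probe, 5 nM; medium: HEPES buffer with Ca2+, pH 7.2; schedule: 5 min incubation before reading; benchmarks: neutral control DMSO, positive control TFP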
dFosB act: enhances mouse delta FosB homodimer DNA binding; P13346; purified delta FosB, TAMRA-CDK5 oligo fluorescence polarization; percent of positive-control signal above neutral wells; activation, % at 25 µM; 340,000 tested, 0.99% active; AID 493131;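 active means mean activation above about 17%, with every replicate also reaching it, limit read from the data, passing the limit was not always enough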
* = called active by the depositor; / = no result shown.

SMILES	FGF22 binding	F508del corr	S100A4 MyoIIA	dFosB act
CN1/C(=C\C(=O)c2cccc(S(=O)(=O)N3CCCCC3)c2)C(C)(C)c2ccccc21	43.0*	0.6	31.2	-7.3
O=C(C[C@@H]1C[C@H]2c3cc(NC(=O)c4ccc5c(c4)OCO5)ccc3O[C@H]2[C@@H](CO)O1)NCc1cccnc1	0.1	-2.4	1.9	/
CC(=O)c1ccc(N2CCN(C(=O)CCCn3c(=O)[nH]c4ccccc4c3=O)CC2)cc1	43.2*	-0.6	-3.4	-3.3
COc1n[nH]c(C(=O)Nc2nc3ccccc3s2)c1[N+](=O)[O-]	44.0*	1.6	-3.8	0.5
Cn1cnnc1SCC(=O)Nc1ccc(S(=O)(=O)N2CCOCC2)cc1	0.4	12.3*	2.9	-2.8
N/C(=N\OC(=O)/C=C/c1ccccc1Cl)c1cccnc1	0.0	-1.2	0.7	/
O=C(c1cc([N+](=O)[O-])ccc1N1CCOCC1)N1CCOCC1	43.1*	-0.6	-1.6	3.5
COC(=O)c1c(NC(=O)Cc2ccccc2)sc(C)c1C	/	/	-0.6	-0.9
O=C1NC(=S)S/C1=C/c1ccc(N2CCOCC2)o1	/	/	/	49.1*
COc1cc2c3nnc(-c4ccc(F)cc4)c-3cn(Cc3ccccc3)c2cc1OC	-0.1	-16.6	3.4	18.9*
CCCN1CCN(CCCNC(=O)C(CC)n2nc(C)c3sc4ccccc4c3c2=O)CC1 (configuration not stated)	-0.1	2.1	112.7*	-0.5
O=C(CSc1nc2nn(-c3ccccc3)c(=O)c-2c2n1CCCCC2)Nc1ccc(OC(F)F)cc1	-0.3	8.1*	-7.2	3.2
Cc1noc(C)c1NC(=O)Nc1ccc2c(c1)CC(=O)N([C@@H](C)CO)C[C@H](C)[C@@H](CN(C)Cc1ccc(-c3ccccc3)cc1)O2	-0.5	-0.7	-5.3	/
C[C@H]1CN([C@@H](C)CO)C(=O)c2cc(C3=CCCC3)cnc2O[C@@H]1CN(C)C(=O)CN(C)C	0.4	-0.8	-1.1	/
CCCNC(=O)N(C)C[C@@H]1Oc2ncc(-c3ccc(OC)cc3)cc2C(=O)N([C@@H](C)CO)C[C@@H]1C	-0.1	-3.3	-1.2	/
C[C@H](CO)N1C[C@H](C)[C@@H](CN(C)S(C)(=O)=O)Oc2ncc(C#CC3CCCCC3)cc2C1=O	-0.3	0.5	6.7	/
CC(NC(=O)COC(=O)/C=C/c1ccc(Cl)cc1)c1ccccc1 (configuration not stated)	43.5*	-3.3	-3.2	2.1
Cc1noc(C)c1NC(=O)N(C)C[C@H]1Oc2c(NS(=O)(=O)c3ccc(F)cc3)cccc2C(=O)N([C@H](C)CO)C[C@@H]1C	-0.2	-0.5	-13.0	/
COc1ccc(C(=O)Nc2cccc(-c3ccc4nncn4n3)c2)cc1	41.4	-1.5	-3.8	-29.3
Cc1ccc(OCC(=O)NNC(=O)c2ccc(NC(=O)C3CC3)cc2)c(C)c1	0.1	-0.1	-3.7	34.5*
COc1cccc(C(=O)Nc2nnc(-c3ccc(F)cc3)o2)c1	-0.1	-1.6	-6.2	1.8
O=c1c2ccccc2oc2cc(-c3ccc4[nH]ccc4c3)ccc12	0.0	10.4*	-4.6	-1.4
Cn1nc(C(=O)NNC(=O)CCOc2ccc(C(C)(C)C)cc2)c2ccccc2c1=O	-0.3	10.1*	15.8	-1.8
Cc1nnc(NC(=O)CSc2nc(N)c(NC(=O)c3cccs3)c(=O)[nH]2)s1	0.2	0.0	-0.8	9.5
C[C@H]1CCCCO[C@H](CN(C)Cc2ccc3c(c2)OCO3)[C@@H](C)CN([C@@H](C)CO)C(=O)c2cc(NC(=O)NC3CCCCC3)ccc2O1	0.1	2.0	-2.7	/
SMILES	FGF22 binding	F508del corr	S100A4 MyoIIA	dFosB act
O=C(C[C@H]1CC[C@H]2NC[C@H](O)COC[C@@H]2O1)NCc1ccc2c(c1)OCO2	0.2	3.5	/	/
C[C@@H]1CN([C@H](C)CO)C(=O)c2cccc(NC(=O)Nc3ccccc3)c2O[C@H]1CN(C)S(=O)(=O)c1cccs1	/	-0.8	/	/
COCc1cc(C)nc(OCC(=O)N/N=C/c2ccc(OC)c(O)c2)c1C#N	44.2*	-3.1	5.5	-2.6
CCNC(=O)C[C@H]1CC[C@H]2[C@H](COc3ccc(NC(=O)Cc4ccccc4)cc3C(=O)N2C)O1	0.0	0.4	-2.9	/
O=C(COC(=O)c1cc(S(=O)(=O)N2CCOCC2)ccc1Cl)NC1CC1	0.0	1.6	-10.9	10.3
O=C(c1cn[nH]c1)N1CCc2c([nH]c3ccccc23)C1c1c(F)cccc1Cl (configuration not stated)	43.5*	-1.4	-1.7	1.5
N#CCC(=O)N/N=C/c1ccc(Cl)cc1	0.1	-0.5	1.2	3.0
CN(C)CCCNC(=O)C[C@@H]1CC[C@H]2[C@@H](COC[C@@H](O)CN2Cc2ccc(Cl)c(Cl)c2)O1	-0.4	1.4	137.5*	/
